Consider 1 compound from ChEMBL document CHEMBL1121938, “Hypocholesterolemic and antiaggregatory properties of 2-hydroxytetronic acid redox analogues an their relationship to clofibric acid” (1982).

Experiment [1] can be described thus: Effect of compound was measured on serum heparin-MnCl2 precipated ipoprotein Dawley rats at 0.4 mmol/kg dose(day+7). Format: functional. Put shortly: (§1)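 Cholesterol-fed male Sprague-Dawley rats, n = 6 per group, given compound or 0.25% methylcellulose orally twice daily for 14 days, and fasted 16-18 h before each bleed (days -1, +4, +7, +10, +14). Heparin-MnCl2 precipitable lipoprotein cholesterol was taken as serum total cholesterol minus α-lipoprotein cholesterol. It is reported as a ratio to α-LP cholesterol ± SD. Analysis was ANOVA with repeated measures and Duncan's test.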

In experiment [2] the test system is Rattus norvegicus. Briefly: Effect of compound was measured on serum total triglycerides in male Dawley rats at the dose of 0.4 mmol/kg (day+10). Format: functional, organism-based. The procedure, abridged:
(§2)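 Serum triglycerides were measured with an enzymatic triglyceride reagent on a bichromatic analyzer. Rats were male Sprague-Dawley (180-210 g) fed a high-cholesterol diet, n = 6 per group, dosed orally twice daily for 14 days in 0.25% methylcellulose or vehicle. They were fasted 16-18 h before blood collection on days -1, +4, +7, +10 (orbital plexus, light ether) and +14 (aorta). Analysis was repeated-measures ANOVA with Duncan's test.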

The test system of experiment [3] is Rattus norvegicus. The experiment is described as follows: Effect of compound was measured on serum alpha-lipoprotein in male Dawley rats at the dose of 0.4 mmol/kg (day+4). Type of experiment: functional. Put shortly:
(§3)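 Male Sprague-Dawley rats (180-210 g) fed a high-cholesterol diet for 1 week before and throughout dosing. Groups of n = 6 were dosed orally twice daily for 14 days in 0.25% methylcellulose, with vehicle controls. Rats were fasted 16-18 h before orbital bleeds on days -1, +4, +7 and +10, and by aortic exsanguination on day +14. Serum α-lipoprotein cholesterol was measured by polyanionic precipitation, in mg/dL ± SD.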

Experiment [4] in a line: Effect of compound was measured on serum heparin-MnCl2 precipated ipoprotein Dawley rats at 0.2 mmol/kg dose(day-1). Format: functional. Put shortly: as §1
The test system of experiment [5] is Rattus norvegicus. Briefly: Effect of compound was measured on serum alpha-lipoprotein in male Dawley rats at the dose of 0.2 mmol/kg (day+10). Format: functional. The procedure, abridged:
as §3

A short description of experiment [6]: Effect of compound on liver to body weight ratio in male Dawley rats at the dose of 0.4 mmol/kg. Type of experiment: functional. The procedure, abridged: (§4)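 Male Sprague-Dawley rats (180-210 g) were kept on a cholesterol-rich diet and dosed orally twice daily for 14 days in 0.25% methylcellulose; vehicle controls received the same; n = 6 per group. After a 16-18 h fast, rats were exsanguinated at day +14. Livers were removed, rinsed in ice-cold buffer, blotted and weighed, and related to body weight. Data were analysed by repeated-measures ANOVA with Duncan's multiple range test.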

In experiment [7] the test system is Rattus norvegicus. Briefly: Effect of compound was measured on serum total cholesterol in male Dawley rats at the dose of 0.4 mmol/kg (day-1). Format: functional, organism-based. The procedure, abridged:
(§5)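 Serum total cholesterol was measured enzymatically on a bichromatic analyzer. Serum was separated after clotting on ice (2000g, 10 min), held at 4 °C and assayed within 48 h. Rats were male Sprague-Dawley on a high-cholesterol diet, n = 6, dosed orally twice daily for 14 days in 0.25% methylcellulose (1.0 mL/100 g). They were fasted 16-18 h before each bleed. Results are in mg/dL ± SD.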

A short description of experiment [8]: Effect of compound on liver to body weight ratio in male Dawley rats at the dose of 0.2 mmol/kg. Format: functional. Put shortly:
as §4

Experiment [9] relates to Rattus norvegicus. The experiment is described as follows: Effect of compound was measured on serum total cholesterol in male Dawley rats at the dose of 0.4 mmol/kg (day+14). Format: functional, organism-based. Put shortly: as §5
The test system of experiment [10] is Rattus norvegicus. Briefly: Effect of compound on liver CH levels in male Dawley rats at the dose of 0.2 mmol/kg. Format: functional. Put shortly: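 Male Sprague-Dawley rats (180-210 g) were kept on a high-cholesterol diet for 1 week before and throughout treatment. Groups of n = 6 received drug in 0.25% methylcellulose orally twice daily for 14 days, or vehicle. After a 16-18 h fast, livers were excised at day +14 and homogenized in 0.1 M Tris-HCl pH 7.2 with 1.15% KCl. Lipids were extracted from 25% w/v homogenate and reported as g/100 g wet liver ± SD; groups compared by ANOVA and Duncan's test.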

Experiment [11] has as its system Rattus norvegicus. The experiment is described as follows: Effect of compound was measured on serum total triglycerides in male Dawley rats at the dose of 0.2 mmol/kg (day+10). Type of experiment: functional, organism-based. Put shortly: as §2

For the compound `O=C1C(O)=C(O)OC1c1ccc(Cl)cc1` (stereo unspecified), the Ratio turned out to be 1.74 in [1], 6.03 in experiment [4], 3.6 in [6] and 3.8 in [8]. The Serum total triglycerides in the experiment with Rattus norvegicus [2] came to 139 mg/dL; in the experiment on Rattus norvegicus [11], 193 mg/dL. The Alpha-lipoprotein cholesterol with Rattus norvegicus [3] stood at 41.8 mg/dL; in the experiment with Rattus norvegicus [5], 38.8 mg/dL. The results for the serum total cholesterol with Rattus norvegicus [7] and in the experiment with Rattus norvegicus [9] were 196 mg/dL and 138 mg/dL, respectively. For the same compound, the “Liver CH levels” value with Rattus norvegicus [10] amounted to 3.28.
